Results: ChEMBL document CHEMBL3393025, “Discovery of dual leucine zipper kinase (DLK, MAP3K12) inhibitors with activity in neurodegeneration models” (J Med Chem, 2015)

Legend:
[1] = target: T1, Mitogen-activated protein kinase kinase kinase 12 (Homo sapiens, UniProt Q12852); assay: Inhibition of DLK (unknown origin)
T1 sequence (Q12852 whole entry): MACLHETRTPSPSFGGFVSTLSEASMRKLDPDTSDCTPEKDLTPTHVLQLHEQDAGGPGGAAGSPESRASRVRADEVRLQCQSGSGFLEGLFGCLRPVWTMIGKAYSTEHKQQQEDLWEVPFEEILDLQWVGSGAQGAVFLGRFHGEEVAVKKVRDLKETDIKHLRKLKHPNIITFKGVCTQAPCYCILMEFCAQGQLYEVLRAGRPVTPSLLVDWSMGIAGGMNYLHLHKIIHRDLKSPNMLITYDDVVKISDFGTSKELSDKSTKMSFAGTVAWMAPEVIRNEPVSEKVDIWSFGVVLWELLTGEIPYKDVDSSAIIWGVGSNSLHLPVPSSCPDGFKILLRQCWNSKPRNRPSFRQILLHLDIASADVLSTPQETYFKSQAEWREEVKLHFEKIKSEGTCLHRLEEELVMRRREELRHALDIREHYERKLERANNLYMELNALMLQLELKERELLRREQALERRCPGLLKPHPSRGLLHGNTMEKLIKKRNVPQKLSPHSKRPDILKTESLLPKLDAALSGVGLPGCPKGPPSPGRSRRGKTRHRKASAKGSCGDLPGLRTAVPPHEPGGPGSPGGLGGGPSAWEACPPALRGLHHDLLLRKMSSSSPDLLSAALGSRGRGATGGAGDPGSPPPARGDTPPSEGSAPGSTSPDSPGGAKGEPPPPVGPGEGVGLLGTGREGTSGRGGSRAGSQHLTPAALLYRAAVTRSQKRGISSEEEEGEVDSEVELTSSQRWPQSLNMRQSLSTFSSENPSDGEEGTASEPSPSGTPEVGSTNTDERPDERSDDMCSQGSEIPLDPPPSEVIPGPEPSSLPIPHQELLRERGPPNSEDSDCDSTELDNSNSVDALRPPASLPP

[2] = target: T1, Mitogen-activated protein kinase kinase kinase 12; assay: Inhibition of human DLK transfected in HEK293 cells assessed as JNK phosphorylation after 5.5 hrs by Hoechst-33342 staining-based assay; type: cell-based
[3] = Neuroprotective activity in E14.5 rat embryo DRG neurons; type: functional; details: drg neuron
Outline: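 DRG neurons freshly dissected from E14.5 rat embryos, plated at 1200−2000 cells/well on an astrocyte monolayer in DMEM/F12 with N3 supplement, 0.18% glucose and 25 ng/mL NGF. 200 μM uridine and 100 μM 5-fluorodeoxyuridine added next day. Cultured 4 days before axon degeneration assay. IC50 reported.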

Structure (SMILES)	Ki [1] [nM]	IC50 [2] [nM]	IC50 [3] [nM]
Cc1nc(Nc2cc(C#N)ccn2)cc(C2CCCN(C(=O)c3ccccc3)C2)n1 (racemic)	90	1000	–
N#Cc1ccnc(Nc2cc(C3CCN(C4COC4)CC3)cc(C3CC3)n2)c1	1	62	155
CC(C)(C#N)c1cc(Nc2cc(C#N)ccn2)nc(N2CCC(F)(F)C2)c1	14	193	–
Cc1nc(Nc2cc(C(C)C)ccn2)cc(C2CCCN(C(=O)c3ccccc3)C2)n1 (racemic)	4	1300	–
CCc1cc(C2CCN(C3COC3)CC2)cc(Nc2cc(C#N)ccn2)n1	–	213	916
CC(=O)N1CCC(c2cc(Nc3cc(C(F)(F)F)ccn3)nc(N3CC(F)(F)C3)n2)CC1	166	–	–
Cc1nc(Nc2cc(C3CC3)ccn2)cc(C2CCCN(C(=O)c3ccccc3)C2)n1 (racemic)	18	486	–
N#Cc1ccnc(Nc2cc(C3CCOCC3)cc(N3CCC(F)(F)C3)n2)c1	0.9	70	–
FC1(F)CCN(c2nc(Nc3cc(C(F)(F)F)ccn3)cc(C3CCOCC3)n2)C1	41	440	–
FC1(F)CCN(c2nc(Nc3cc(C(F)(F)F)ccn3)cc(C3CCCNC3)n2)C1 (stereo not drawn)	7	408	–
Cc1nc(Nc2ncc(C)s2)cc(C2CCCN(C(=O)c3ccccc3)C2)n1 (racemic)	35	641	–
COc1ccnc(Nc2cc(C3CCCN(C(=O)c4ccccc4)C3)nc(C)n2)c1 (racemic)	57	1000	–
CC(=O)N1CCC(c2cc(Nc3cc(C(F)(F)F)ccn3)nc(N3CCC(F)(F)C3)n2)CC1	33	300	–
N#Cc1ccnc(Nc2cc(C3CN(C4COC4)C3)cc(N3CCC(F)(F)C3)n2)c1	0.7	57	99

Further lines, with some results ahead:

Ki [1] [nM]	IC50 [2] [nM]	Structure (SMILES)	IC50 [3] [nM]
85	767	Cc1ccnc(Nc2cc(C3CCCN(C(=O)c4ccccc4)C3)nc(C)n2)c1 (racemic)	–
725	–	Cc1nc(Nc2cc(C(F)(F)F)ccn2)cc(C2CCCNC2)n1 (racemic)	–
942	–	Cc1nc(Nc2ccccn2)cc(C2CCCN(C(=O)c3ccccc3)C2)n1 (racemic)	–
8	233	COC1CN(c2cc(C3CCN(C4COC4)CC3)cc(Nc3cc(C#N)ccn3)n2)C1	697
25	–	CC(=O)N1CCC(c2cc(Nc3cc(C#N)ccn3)nc(N3CCC(F)(F)C3)c2)CC1	180
431	–	CC(=O)N1CCC(c2cc(Nc3cc(C(F)(F)F)ccn3)nc(N3CCOCC3)n2)CC1	–
–	1600	Cc1cc(C2CCN(C3COC3)CC2)cc(Nc2cc(C#N)ccn2)n1	–
5	79	N#Cc1ccnc(Nc2cc(C3(C#N)CCOCC3)cc(N3CCC(F)(F)C3)n2)c1	–
5	125	CC(C)(O)c1cc(Nc2cc(C#N)ccn2)nc(N2CCC(F)(F)C2)c1	401
0.2	64	N#Cc1ccnc(Nc2cc(C3CCN(C4COC4)CC3)cc(OC3CCC3)n2)c1	46
24	229	Cc1nc(Nc2cc(C(F)(F)F)ccn2)cc(C2CCCN(C(=O)c3ccccc3)C2)n1 (racemic)	–
7	109	FC(F)(F)c1ccnc(Nc2cc(C3CCCNC3)nc(N3CCCC3)n2)c1 (stereo not drawn)	–
1	69	CC(=O)N1CCC(c2cc(Nc3cc(C(F)(F)F)ccn3)nc(N3CCC(F)(F)C3)c2)CC1	171
8	141	N#Cc1ccnc(Nc2cc(C3CCN(C4COC4)CC3)cc(N3CCC3)n2)c1	448
